Test results from ChEMBL document CHEMBL1139629 (Bioorg Med Chem Lett, 2005).
Each block holds one molecule with its values, some of them ahead of it.

What was measured:
Cell line = test: Inhibition concentration against ADP-induced platelet aggregation using human platelet rich plasma; format: functional, cell-based
Outline: (§1)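 Functional IP agonism was measured as inhibition of ADP-induced aggregation in platelet-rich plasma from human, rat, dog or monkey. IC50 was taken from the inhibition of aggregation.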

Rattus norvegicus = species: Rattus norvegicus; test: Inhibition concentration against ADP-induced platelet aggregation using rat platelet rich plasma; format: functional
Outline: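 Aggregation was induced with ADP in rat platelet-rich plasma, and IC50 was taken from inhibition of aggregation. Values are the mean of two or three experiments.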

[1] = Bioavailability in rat after […] administration at 10 mg/kg dose; format: ADME, organism-based; details: in vivo, read-out: Ba
Monkey = test: Inhibition concentration against ADP-induced platelet aggregation using monkey platelet rich plasma; format: functional; details: Cercopithecidae; outline: as §1
[2] = target: Prostaglandin E2 receptor EP2 subtype (Homo sapiens, UniProt P43116); test: Displacement of [3H]-PGE-2 from human Prostanoid EP2 receptor
Chain of Prostaglandin E2 receptor EP2 subtype (P43116 whole entry): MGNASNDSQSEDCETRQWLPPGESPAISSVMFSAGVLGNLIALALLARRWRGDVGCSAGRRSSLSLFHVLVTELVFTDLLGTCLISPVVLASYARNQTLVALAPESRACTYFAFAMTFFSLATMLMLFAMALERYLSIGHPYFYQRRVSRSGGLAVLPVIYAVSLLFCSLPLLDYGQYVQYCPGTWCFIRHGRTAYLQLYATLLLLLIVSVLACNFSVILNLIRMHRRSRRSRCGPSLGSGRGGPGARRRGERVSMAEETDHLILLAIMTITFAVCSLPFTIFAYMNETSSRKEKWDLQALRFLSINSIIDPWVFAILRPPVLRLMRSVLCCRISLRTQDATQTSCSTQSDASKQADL

[3] = target: Prostaglandin F2-alpha receptor (Homo sapiens, UniProt P43088); test: Displacement of [3H]PGF-2 from human Prostanoid FP receptor
Chain of Prostaglandin F2-alpha receptor (P43088 whole entry): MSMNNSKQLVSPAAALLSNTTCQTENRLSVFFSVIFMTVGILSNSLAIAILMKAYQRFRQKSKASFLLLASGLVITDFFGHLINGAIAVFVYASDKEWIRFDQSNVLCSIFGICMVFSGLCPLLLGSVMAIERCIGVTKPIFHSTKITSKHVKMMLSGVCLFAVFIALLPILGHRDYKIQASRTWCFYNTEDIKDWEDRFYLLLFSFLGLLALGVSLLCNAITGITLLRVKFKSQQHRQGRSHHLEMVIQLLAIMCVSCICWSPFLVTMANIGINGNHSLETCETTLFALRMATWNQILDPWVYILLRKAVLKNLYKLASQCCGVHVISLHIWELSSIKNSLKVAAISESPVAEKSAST

Prostacyclin receptor = Prostacyclin receptor (Homo sapiens, UniProt P43119); test: Displacement of [3H]iloprost from human Prostanoid IP receptor
Chain of Prostacyclin receptor (P43119 whole entry): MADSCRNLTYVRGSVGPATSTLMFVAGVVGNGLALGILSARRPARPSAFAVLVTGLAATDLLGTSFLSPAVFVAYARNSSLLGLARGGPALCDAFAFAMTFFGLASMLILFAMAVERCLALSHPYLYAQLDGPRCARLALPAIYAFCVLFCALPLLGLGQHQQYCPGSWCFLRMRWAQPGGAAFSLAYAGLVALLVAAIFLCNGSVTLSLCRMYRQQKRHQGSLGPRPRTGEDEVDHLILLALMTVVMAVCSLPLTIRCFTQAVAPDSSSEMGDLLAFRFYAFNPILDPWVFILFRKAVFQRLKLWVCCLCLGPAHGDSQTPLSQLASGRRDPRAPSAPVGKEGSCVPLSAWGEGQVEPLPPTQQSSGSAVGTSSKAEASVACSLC
Outline: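 Competitive radioligand binding using cloned human IP receptor, measuring displacement of [3H]-iloprost.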

[4] = Total clearance in dog after intravenous administration at 0.32 mg/kg dose; format: ADME, organism-based, Canis lupus familiaris; set-up: dose 0.32 mg/kg, route intravenous; details: in vivo, read-out: CLtot
Canis familiaris = species: Canis familiaris; test: Inhibition concentration against ADP-induced platelet aggregation using dog platelet rich plasma; format: functional; details: Canis lupus familiaris; outline: as §1
dog (Canis familiaris) = test: Area under curve in dog after oral administdogion at 0.32 mg/kg dose; details: in vivo
[5] = target: T1, Prostaglandin E2 receptor EP3 subtype (Homo sapiens, UniProt P43115); test: Displacement of [3H]PGE-2 from human Prostanoid EP3 receptor
T1 sequence (P43115 whole entry): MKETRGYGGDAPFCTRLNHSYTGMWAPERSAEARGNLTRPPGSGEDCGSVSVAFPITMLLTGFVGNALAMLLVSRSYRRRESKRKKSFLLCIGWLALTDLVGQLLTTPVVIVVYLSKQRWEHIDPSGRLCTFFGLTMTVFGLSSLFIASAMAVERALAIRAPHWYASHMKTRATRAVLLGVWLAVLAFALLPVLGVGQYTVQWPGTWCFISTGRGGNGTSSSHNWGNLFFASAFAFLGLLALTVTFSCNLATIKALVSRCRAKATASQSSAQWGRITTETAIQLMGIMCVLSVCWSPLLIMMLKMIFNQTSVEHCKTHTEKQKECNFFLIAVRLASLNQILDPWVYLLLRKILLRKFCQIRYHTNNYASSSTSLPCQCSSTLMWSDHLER

Thromboxane A2 receptor = target: T2, Thromboxane A2 receptor (Homo sapiens, UniProt P21731); test: Displacement of [3H]SQ-29,548 from human Prostanoid TP receptor
T2 sequence (P21731 whole entry): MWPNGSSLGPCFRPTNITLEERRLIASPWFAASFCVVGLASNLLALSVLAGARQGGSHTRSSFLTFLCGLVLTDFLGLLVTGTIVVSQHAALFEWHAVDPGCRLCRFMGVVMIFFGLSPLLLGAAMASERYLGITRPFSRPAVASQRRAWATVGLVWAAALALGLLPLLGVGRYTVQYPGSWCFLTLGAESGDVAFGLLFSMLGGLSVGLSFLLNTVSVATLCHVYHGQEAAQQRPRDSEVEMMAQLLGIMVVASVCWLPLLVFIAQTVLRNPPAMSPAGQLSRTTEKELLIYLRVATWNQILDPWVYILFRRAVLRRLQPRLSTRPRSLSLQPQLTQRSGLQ

[6] = Maximum concentration in rat after oral administration at 10 mg/kg dose; format: ADME, organism-based; set-up: dose 10 mg/kg, route oral; details: in vivo
[7] = target: T3, Prostaglandin E2 receptor EP1 subtype (Homo sapiens, UniProt P34995); test: Displacement of [3H]PGE-2 from human Prostanoid EP1 receptor
T3 sequence (P34995 whole entry): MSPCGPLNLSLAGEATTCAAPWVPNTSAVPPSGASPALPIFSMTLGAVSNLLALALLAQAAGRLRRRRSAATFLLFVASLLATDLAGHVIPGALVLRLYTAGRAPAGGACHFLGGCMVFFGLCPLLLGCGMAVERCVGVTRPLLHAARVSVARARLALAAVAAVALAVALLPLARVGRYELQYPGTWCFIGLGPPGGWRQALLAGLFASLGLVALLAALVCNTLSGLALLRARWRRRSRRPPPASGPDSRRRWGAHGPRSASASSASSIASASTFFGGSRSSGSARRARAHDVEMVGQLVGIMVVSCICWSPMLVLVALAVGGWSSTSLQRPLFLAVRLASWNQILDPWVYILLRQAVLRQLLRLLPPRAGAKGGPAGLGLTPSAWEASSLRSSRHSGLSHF

[8] = target: T4, Prostaglandin D2 receptor (Homo sapiens, UniProt Q13258); test: Displacement of [3H]PGD-2 from human Prostanoid DP receptor
T4 sequence (Q13258 whole entry): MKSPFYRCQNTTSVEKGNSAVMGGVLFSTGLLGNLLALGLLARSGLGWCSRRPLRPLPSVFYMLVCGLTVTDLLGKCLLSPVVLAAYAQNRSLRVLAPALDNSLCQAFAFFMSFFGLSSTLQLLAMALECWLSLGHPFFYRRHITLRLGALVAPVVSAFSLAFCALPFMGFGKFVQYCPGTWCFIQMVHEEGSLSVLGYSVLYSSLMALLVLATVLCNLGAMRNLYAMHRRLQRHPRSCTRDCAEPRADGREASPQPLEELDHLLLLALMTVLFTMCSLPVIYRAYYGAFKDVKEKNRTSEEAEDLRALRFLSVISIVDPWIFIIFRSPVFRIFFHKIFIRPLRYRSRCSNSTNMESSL

[9] = Total clearance in rat after intravenous administration at 10 mg/kg dose; format: ADME, organism-based; set-up: dose 10 mg/kg, route intravenous; details: in vivo, read-out: CLtot
[10] = Half life in rat after intravenous administration at 10 mg/kg dose; format: ADME, organism-based; set-up: dose 10 mg/kg, route intravenous; details: in vivo
[11] = Area under curve in rat after oral administration at 10 mg/kg dose; format: ADME, organism-based; set-up: dose 10 mg/kg, route oral; details: in vivo
[12] = target: Prostaglandin E2 receptor EP4 subtype (Homo sapiens, UniProt P35408); test: Displacement of [3H]PGE-2 from human Prostanoid EP4 receptor
Chain of Prostaglandin E2 receptor EP4 subtype (P35408 whole entry): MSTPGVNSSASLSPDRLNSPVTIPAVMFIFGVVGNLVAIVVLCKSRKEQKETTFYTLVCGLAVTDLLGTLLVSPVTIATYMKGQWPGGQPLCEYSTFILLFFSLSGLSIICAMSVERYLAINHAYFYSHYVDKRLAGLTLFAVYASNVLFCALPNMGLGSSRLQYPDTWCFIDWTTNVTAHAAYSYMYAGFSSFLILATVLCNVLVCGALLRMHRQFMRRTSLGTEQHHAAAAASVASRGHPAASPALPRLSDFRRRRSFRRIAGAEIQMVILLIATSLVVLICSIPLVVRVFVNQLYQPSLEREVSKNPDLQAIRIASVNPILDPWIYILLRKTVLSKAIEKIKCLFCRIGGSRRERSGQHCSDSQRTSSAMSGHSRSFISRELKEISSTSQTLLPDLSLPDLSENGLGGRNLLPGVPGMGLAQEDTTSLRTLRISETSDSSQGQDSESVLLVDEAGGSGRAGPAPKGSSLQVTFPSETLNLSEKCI

SMILES: CC#CCC(C)[C@H](O)/C=C/[C@@H]1[C@H]2C/C(=C/CCCC(=O)O)C[C@H]2C[C@H]1O (stereo not given in full) [ILOPROST]
IC50 (Cell line): 2.5 nM

SMILES: O=C(O)COc1cccc2c1CC[C@](O)(COC(=O)N(c1ccccc1)c1ccccc1)C2
bioavailability [1]: 38% | IC50 (Monkey): 13 nM | Ki [2]: > 10000 nM | Ki [3]: > 10000 nM | Ki (Prostacyclin receptor): 8.9 nM | clearance [4]: 2.31 mL/min/kg | IC50 (Canis familiaris): 480 nM | AUC (dog (Canis familiaris)): 2200 ng·h/mL | Ki [5]: 8200 nM | IC50 (Cell line): 18 nM | Ki (Thromboxane A2 receptor): > 10000 nM | Cmax [6]: 342 ng/mL | Ki [7]: 9600 nM | IC50 (Rattus norvegicus): 1400 nM | Ki [8]: 2300 nM | clearance [9]: 38 mL/min/kg | half-life [10]: 1.81 h | AUC [11]: 1590 ng·h/mL | Ki [12]: > 10000 nM

SMILES: O=C(O)COc1cccc2c1CC[C@H](COC(=O)N(c1ccccc1)c1ccccc1)C2O (single isomer, unassigned)
IC50 (Cell line): 170 nM | IC50 (Rattus norvegicus): > 10000 nM

SMILES: O=C(O)COc1cccc2c1CCC[C@H]2N1CCC[C@@H]1c1nc(-c2ccccc2)c(-c2ccccc2)o1
Ki [2]: > 1000 nM | Ki [3]: > 1000 nM | Ki (Prostacyclin receptor): 12 nM | Ki [5]: > 10000 nM | Ki (Thromboxane A2 receptor): > 1000 nM | Ki [7]: > 1000 nM | Ki [8]: > 1000 nM | Ki [12]: > 10000 nM

SMILES: O=C(O)COc1cccc2c1CC[C@@](O)(COC(=O)N(c1ccccc1)c1ccccc1)C2
IC50 (Cell line): 270 nM | IC50 (Rattus norvegicus): > 10000 nM

SMILES: O=C(O)COc1cccc(C[C@@H]2CCCC=C2c2nc(-c3ccccc3)c(-c3ccccc3)o2)c1
Ki [2]: > 1000 nM | Ki [3]: > 1000 nM | Ki [5]: 6800 nM | Ki (Thromboxane A2 receptor): > 1000 nM | Ki [7]: > 1000 nM | Ki [8]: > 1000 nM

SMILES: O=C(O)COc1cccc2c1CCC(COC(=O)N(c1ccccc1)c1ccccc1)C2 (stereo not given)
Ki [2]: > 1000 nM | Ki (Prostacyclin receptor): 140 nM | Ki [5]: 1900 nM | IC50 (Cell line): 53 nM | Ki [7]: > 1000 nM | IC50 (Rattus norvegicus): > 10000 nM | Ki [12]: > 10000 nM

More lines, in order of falling IC50 (Cell line), values ahead:

IC50 (Cell line): 3200 nM | IC50 (Rattus norvegicus): > 10000 nM
SMILES: O=C(O)COc1cccc2c1CC[C@H](COC(=O)N(c1ccccc1)c1ccccc1)[C@H]2O

IC50 (Cell line): 1300 nM | IC50 (Rattus norvegicus): > 10000 nM
SMILES: O=C(O)COc1cccc2c1CC[C@](O)(COC(=O)N(c1ccccc1)c1ccccc1)[C@H]2O

IC50 (Cell line): 150 nM | IC50 (Rattus norvegicus): 5600 nM
SMILES: CCC/C(CC1CCc2c(cccc2OCC(=O)O)C1)=N\OC(c1ccccc1)c1ccccc1 (stereo not given) [AP-227]

IC50 (Cell line): 91 nM | IC50 (Rattus norvegicus): > 10000 nM
SMILES: O=C(O)COc1cccc2c1CCC(COC(=O)N(c1ccccc1)c1ccccc1)=C2

Ki [2]: > 1000 nM | Ki (Prostacyclin receptor): 110 nM | Ki [5]: > 10000 nM | IC50 (Cell line): 5.8 nM | Ki [7]: > 1000 nM | IC50 (Rattus norvegicus): 7400 nM | Ki [12]: > 10000 nM
SMILES: O=C(O)COc1cccc2c1CC[C@](O)(COC(=O)N(c1ccccc1)c1ccccc1)C2O (single isomer, unassigned)
